Laboratory results as given in ChEMBL document CHEMBL1143438, “N-Glycine-sulfonamides as potent dual orexin 1/orexin 2 receptor antagonists” (Bioorg Med Chem Lett, 2008).
Active and inactive are the calls of the source. The rule behind the calls is not given here.

Legend:
Orexin receptor type 2 = biological target: T1, Orexin receptor type 2 (Homo sapiens, UniProt O43614); test: Inhibition of human OX2 receptor expressed in CHO cells assessed as […] calcium mobilization by FLIPR assay; assay type: functional, cell-based
T1 sequence (O43614 whole entry): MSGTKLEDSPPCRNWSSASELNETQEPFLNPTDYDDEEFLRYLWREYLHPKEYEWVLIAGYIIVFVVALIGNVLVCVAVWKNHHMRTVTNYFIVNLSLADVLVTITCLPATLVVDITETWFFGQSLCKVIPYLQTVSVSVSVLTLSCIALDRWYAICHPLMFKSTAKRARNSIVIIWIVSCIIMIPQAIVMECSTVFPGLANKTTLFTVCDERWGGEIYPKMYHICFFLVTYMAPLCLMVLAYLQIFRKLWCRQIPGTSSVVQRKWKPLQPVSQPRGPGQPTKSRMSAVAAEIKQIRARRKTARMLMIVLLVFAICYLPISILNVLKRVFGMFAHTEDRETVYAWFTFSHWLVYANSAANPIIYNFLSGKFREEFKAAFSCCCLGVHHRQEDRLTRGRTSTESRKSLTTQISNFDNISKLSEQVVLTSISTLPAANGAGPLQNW
In short: (§1)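 CHO cells expressing human OX1 or OX2 receptor, loaded with fluo-3 AM at 37 °C in 5% CO2, then washed. Antagonist added at varying concentrations before orexin A; intracellular Ca2+ rise read as fluorescence change by FLIPR. IC50 taken as concentration inhibiting 50% of agonist response.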

[1] = biological target: T2, Orexin/Hypocretin receptor type 1 (Homo sapiens, UniProt O43613); test: Inhibition of human OX1 receptor expressed in CHO cells assessed as […] calcium mobilization by FLIPR assay; assay type: functional, cell-based; in short: as §1
T2 sequence (O43613 whole entry): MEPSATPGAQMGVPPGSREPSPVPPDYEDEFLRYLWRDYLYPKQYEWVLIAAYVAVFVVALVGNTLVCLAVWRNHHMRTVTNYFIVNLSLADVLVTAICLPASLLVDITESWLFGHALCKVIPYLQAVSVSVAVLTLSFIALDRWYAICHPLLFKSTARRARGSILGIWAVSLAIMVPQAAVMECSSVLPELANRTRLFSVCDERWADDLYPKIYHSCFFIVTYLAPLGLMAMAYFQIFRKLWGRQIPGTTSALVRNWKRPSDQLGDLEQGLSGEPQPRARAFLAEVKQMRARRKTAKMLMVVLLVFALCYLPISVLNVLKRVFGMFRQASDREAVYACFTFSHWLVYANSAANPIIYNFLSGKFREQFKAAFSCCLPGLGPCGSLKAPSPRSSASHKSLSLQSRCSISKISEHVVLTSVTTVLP

[2] = Tmax in Wistar rat at 10 mg/kg, po; assay type: ADME, organism-based; set-up: dose 10 mg/kg, route oral; settings: in vivo
In short: (§2)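 Oral dosing of male Wistar rats at 10 mg/kg formulated in 100% PEG-400, three animals. Serial blood collected into Na-EDTA at various times, spun to plasma. Cmax (ng/mL), Tmax (h), AUC (ng h/mL) from plasma concentration–time curve; F as percent of dose.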

[3] = Clearance in Wistar rat plasma at 1 mg/kg, iv; assay type: ADME, organism-based; set-up: dose 1 mg/kg, route intravenous
In short: (§3)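 Male Wistar rats on 12-h light/dark cycle; single iv dose 1 mg/kg in 5%/95% (v/v) DMSO : 30/70 hydroxypropyl-β-cyclodextrin/sterile water; one or two animals. Serial blood drawn into Na-EDTA tubes at various time-points, centrifuged to plasma; parameters (clearance mL/min kg, Vss L/kg) derived from plasma concentration–time profiles.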

[4] = Oral bioavailability in Wistar rat at 10 mg/kg; assay type: ADME, organism-based; settings: in vivo; in short: as §2
[5] = AUC in Wistar rat at 10 mg/kg, po; assay type: ADME, organism-based; set-up: dose 10 mg/kg, route oral; settings: plasma; in short: as §2
[6] = Volume of distribution at steady state in Wistar rat at 1 mg/kg, iv; assay type: ADME, organism-based; set-up: dose 1 mg/kg, route intravenous; settings: in vivo, read-out: Vdss; in short: as §3
[7] = Half life in Wistar rat at 1 mg/kg, iv; assay type: ADME, organism-based; set-up: dose 1 mg/kg, route intravenous; settings: in vivo; in short: as §3
[8] = Cmax in Wistar rat at 10 mg/kg, po; assay type: ADME, organism-based; set-up: dose 10 mg/kg, route oral; settings: in vivo; in short: as §2
[9] = AUC in Wistar rat at 1 mg/kg, iv; assay type: ADME, organism-based; set-up: dose 1 mg/kg, route intravenous; settings: plasma; in short: as §3
Rattus norvegicus [10] = test: Effect on behavioral activity in po dosed Wistar rat assessed as change in time spent on rapid eye movement sleep in dark; assay type: functional, organism-based
In short: (§4)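 Freely moving adult male Wistar rats with radiotelemetric probes recording EEG, EMG, locomotor activity and body temperature in home cage; oral dosing in 100% PEG-400 at start of dark phase (100, 300 mg/kg). Home cage activity, active wake, non-REM and REM time integrated over 12-h night. Groups of 7–8, crossover, ≥4-day washout; mean ± SEM, one-way ANOVA with Bonferroni post hoc.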

Rattus norvegicus [11] = test: Effect on behavioral activity in Wistar rat assessed as increase in time spent on rapid eye movement sleep at 300 mg/kg, po after 12 hrs; assay type: functional; in short: as §4
[12] = Drug level in Wistar rat brain at 100 mg/kg, po after 3 hrs; assay type: ADME, organism-based; set-up: dose 100 mg/kg, route oral; settings: read-out: Drug uptake
In short: (§5)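 Male Wistar rats given 100 mg/kg po; plasma, CSF and brain sampled 1 and 3 h post-dose from same animal (±5 min). Blood from vena cava caudalis into EDTA; CSF from cisterna magna avoiding blood; brain taken after cardiac perfusion with 10 mL 0.9% NaCl, homogenized in 1 volume cold phosphate buffer pH 7.4; total brain concentration in ng/g.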

Rattus norvegicus [13] = test: Effect on behavioral activity in po dosed Wistar rat assessed as change in time spent on non-rapid eye movement sleep in dark; assay type: functional, organism-based; in short: as §4
Rattus norvegicus [14] = test: Effect on behavioral activity in po dosed Wistar rat assessed as increase in time spent on rapid eye movement sleep after 12 hrs in dark; assay type: functional, organism-based; in short: as §4
Rattus norvegicus [15] = test: Effect on behavioral activity in po dosed Wistar rat assessed as decrease in home cage activity in dark; assay type: functional, organism-based; in short: as §4
Rattus norvegicus [16] = test: Effect on behavioral activity in po dosed Wistar rat assessed as change in time spent active wake in dark; assay type: functional, organism-based; in short: as §4
Rattus norvegicus [17] = test: Effect on behavioral activity in Wistar rat assessed as increase in time spent on non-rapid eye movement sleep at 300 mg/kg, po after 12 hrs; assay type: functional; in short: as §4
Rattus norvegicus [18] = test: Drug level in Wistar rat brain at 100 mg/kg, po; assay type: ADME, organism-based; set-up: dose 100 mg/kg, route oral; settings: in vivo; in short: as §5
Rattus norvegicus [19] = test: Effect on behavioral activity in po dosed Wistar rat assessed as increase in time spent on non-rapid eye movement sleep after 12 hrs in dark; assay type: functional, organism-based; in short: as §4

## CCN(CC)C(=O)CN(c1ccc(C)cc1)S(=O)(=O)c1cccc(C)c1
Orexin receptor type 2
  IC50: 60 nM
[1]
  IC50: > 10000 nM

## CCN(CC)C(=O)CN(c1ccc(C)cc1)S(=O)(=O)c1ccc(OC(F)(F)F)cc1
Orexin receptor type 2
  IC50: 1820 nM
[1]
  IC50: > 10000 nM

## CCN(C(=O)CN(c1cc(N(C)C)ccc1Cl)S(=O)(=O)c1ccc(OC)c(OC)c1)c1ccn(C)n1
[2]
  Tmax: 240 min
Orexin receptor type 2
  IC50: 7 nM
[3]
  clearance: 14 mL/min/kg
[4]
  bioavailability: 46%
[5]
  AUC: 5660 ng·h/mL
[6]
  Vd: 1 L/kg
[7]
  half-life: 54 min
[8]
  Cmax: 858 ng/mL
[1]
  IC50: 12 nM
[9]
  AUC: 1230 ng·h/mL

## CCN(CC)C(=O)CN(c1ccc(C)cc1)S(=O)(=O)c1ccc(C)cc1
Orexin receptor type 2
  IC50: 232 nM
[1]
  IC50: > 10000 nM

## CCN(CC)C(=O)CN(c1cc(Cl)ccc1N(C)C)S(=O)(=O)c1ccc(OC)c(OC)c1
Orexin receptor type 2
  IC50: 60 nM
[1]
  IC50: 4880 nM

## CCN(CC)C(=O)CN(c1ccc(C)cc1)S(=O)(=O)c1ccccc1F
Orexin receptor type 2
  IC50: 3370 nM
[1]
  IC50: > 10000 nM

## CCN(C(=O)CN(c1cc(N(C)C)ccc1Cl)S(=O)(=O)c1ccc(OC)c(OC)c1)c1cccc(C)n1
[2]
  Tmax: 30 min
Orexin receptor type 2
  IC50: 5 nM
[3]
  clearance: 38 mL/min/kg
Rattus norvegicus [10]
  Activity: Active
Rattus norvegicus [11]
  Activity: 17%
[4]
  bioavailability: 35%
[5]
  AUC: 2290 ng·h/mL
[6]
  Vd: 1.7 L/kg
[12]
  concentration at 3 h: 66 ng/g
Rattus norvegicus [13]
  Activity: Active
[7]
  half-life: 30 min
Rattus norvegicus [14]
  Activity: Dose-dependent effect
[8]
  Cmax: 582 ng/mL
Rattus norvegicus [15]
  Activity: Dose-dependent effect
Rattus norvegicus [16]
  Activity: Active
Rattus norvegicus [17]
  Activity: 83%
[1]
  IC50: 17 nM
Rattus norvegicus [18]
  Drug uptake: 10 ng/g
Rattus norvegicus [19]
  Activity: Dose-dependent effect
[9]
  AUC: 434 ng·h/mL

## CCN(CC)C(=O)CN(c1cc(C(C)C)ccc1Cl)S(=O)(=O)c1ccc(OC)c(OC)c1
Orexin receptor type 2
  IC50: 90 nM
[1]
  IC50: 888 nM

## CCN(CC)C(=O)CN(c1ccc(C)cc1)S(=O)(=O)c1ccccc1Cl
Orexin receptor type 2
  IC50: 800 nM
[1]
  IC50: > 10000 nM

## CCN(CC)C(=O)CN(c1ccc(Cl)c(N(C)C)c1)S(=O)(=O)c1ccc(OC)c(OC)c1
Orexin receptor type 2
  IC50: 789 nM
[1]
  IC50: > 10000 nM

## CCN(CC)C(=O)CN(c1ccc(C)cc1)S(=O)(=O)c1ccc(C#N)cc1
Orexin receptor type 2
  IC50: 1190 nM
[1]
  IC50: > 10000 nM

## CCN(CC)C(=O)CN(c1cc(N(C)C)ccc1OC)S(=O)(=O)c1ccc(OC)c(OC)c1
Orexin receptor type 2
  IC50: 239 nM
[1]
  IC50: > 10000 nM

## CCN(CC)C(=O)CN(c1ccc(C)cc1)S(=O)(=O)c1ccccc1C
Orexin receptor type 2
  IC50: 58 nM
[1]
  IC50: > 10000 nM

## CCN(C(=O)CN(c1cc2c(C)nsc2cc1Cl)S(=O)(=O)c1ccc(OC)c(OC)c1)c1cccc(C)n1
[2]
  Tmax: 30 min
Orexin receptor type 2
  IC50: 7 nM
[3]
  clearance: 32 mL/min/kg
[4]
  bioavailability: 2%
[5]
  AUC: 121 ng·h/mL
[6]
  Vd: 1.5 L/kg
[7]
  half-life: 48 min
[8]
  Cmax: 40 ng/mL
[1]
  IC50: 8 nM
[9]
  AUC: 536 ng·h/mL

## CCN(CC)C(=O)CN(c1cc(C(F)(F)F)ccc1Cl)S(=O)(=O)c1ccc(OC)c(OC)c1
Orexin receptor type 2
  IC50: 48 nM
[1]
  IC50: 2490 nM

## CCN(CC)C(=O)CN(c1ccc(C)cc1C#N)S(=O)(=O)c1ccc(OC)c(OC)c1
Orexin receptor type 2
  IC50: 4 nM
[1]
  IC50: 886 nM

## CCN(C(=O)CN(c1cc2c(C)nsc2cc1Cl)S(=O)(=O)c1ccc(OC)c(OC)c1)c1ccccn1
[2]
  Tmax: 30 min
Orexin receptor type 2
  IC50: 5 nM
[3]
  clearance: 51 mL/min/kg
[4]
  bioavailability: 1%
[5]
  AUC: 34 ng·h/mL
[6]
  Vd: 1 L/kg
[7]
  half-life: 36 min
[8]
  Cmax: 41 ng/mL
[1]
  IC50: 8 nM
[9]
  AUC: 327 ng·h/mL

## CCN(CC)C(=O)CN(c1cc(N(C)CC)ccc1Cl)S(=O)(=O)c1ccc(OC)c(OC)c1
Orexin receptor type 2
  IC50: 433 nM
[1]
  IC50: 1370 nM
